Data on five molecules can be found in ChEMBL document CHEMBL3112470, “Design and synthesis of N₁-aryl-benzimidazoles 2-substituted as novel HIV-1 non-nucleoside reverse transcriptase inhibitors” (Bioorg Med Chem, 2014).

What is called IC50 is the concentration that gives 50% inhibition. A word on the CC50: it is the concentration giving 50% cytotoxicity. The term EC50 denotes the concentration at which the effect is half-maximal.

Structures are written as SMILES. Calls of active or inactive are those of the source. The calls are words filed in the database; no cut-off is given here.

For the first data set, the target named is Human immunodeficiency virus type 1 reverse transcriptase (Human immunodeficiency virus 1, UniProt Q72547). Nature of the data set: Inhibition of GST-tagged recombinant wild type HIV-1 reverse transcriptase p66/p51 RNA-dependent DNA polymerase activity expressed in Escherichia coli JM109 using dTTP as substrate after 40 mins by spectrofluorometric analysis.
Settings: not given
Turning to `Cc1cc(C)cc(Cn2c(SCC(=O)Nc3ccc(C)cc3Cl)nc3ccc(Cl)cc32)c1`, the IC50 was above 248 µM.

Consider `Cc1cc(C)cc(S(=O)(=O)n2c(SCC(=O)Nc3ccccc3Cl)nc3ccccc32)c1`, for which the IC50 came out at 51.9 µM.

Turning to `Cc1cc(C)cc(S(=O)(=O)n2c(SCC(=O)Nc3ccc(S(C)(=O)=O)cc3Cl)nc3ccccc32)c1`, the IC50 is 0.12 µM.

In the case of `Cc1cc(C)cc(Cn2c(SCC(=O)Nc3ccccc3Br)nc3ccccc32)c1`, the IC50 turned out to be 15 µM.

For the molecule `Cc1cc(C)cc(S(=O)(=O)n2c(SCC(=O)Nc3ccccc3Cl)nc3ccc(Cl)cc32)c1`, the IC50 worked out at 18.6 µM.

The next data set concerns Human immunodeficiency virus 1. Nature of the data set: Antiviral activity against NNRTI-resistant HIV-1 RES056 harboring reverse transcriptase K103N/Y181C double mutant.
Settings: not given
The format is functional, organism-based. The essentials: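 MT-4 cells were infected with virus at about 100 times the CCID50 per ml of cell suspension and mixed with serial compound dilutions. They were incubated 5 days at 37 °C, then viable cells were counted. EC50 is the concentration that reduces virus-induced cytopathic effect by 50%. Cytotoxicity was measured in parallel in MT-4 cells.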
`Cc1cc(C)cc(Cn2c(SCC(=O)Nc3ccc(C)cc3Cl)nc3ccc(Cl)cc32)c1`: the result was inactive.

With `Cc1cc(C)cc(S(=O)(=O)n2c(SCC(=O)Nc3ccccc3Cl)nc3ccccc32)c1`, the outcome was inactive.

For `Cc1cc(C)cc(S(=O)(=O)n2c(SCC(=O)Nc3ccc(S(C)(=O)=O)cc3Cl)nc3ccccc32)c1`, the outcome was inactive.

Take `Cc1cc(C)cc(Cn2c(SCC(=O)Nc3ccccc3Br)nc3ccccc32)c1`: the result was inactive.

In the case of `Cc1cc(C)cc(S(=O)(=O)n2c(SCC(=O)Nc3ccccc3Cl)nc3ccc(Cl)cc32)c1`, the outcome was inactive.

System in another data set: not listed separately
Kind of data set: Cytotoxicity against human MT4 cells assessed as cell viability.
Settings: not given
The data set is classed as cell-based. An outline of the steps:
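Uninfected MT-4 cells run in parallel with the antiviral assay. CC50 = concentration reducing MT-4 cell viability by 50%.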
Consider `Cc1cc(C)cc(Cn2c(SCC(=O)Nc3ccc(C)cc3Cl)nc3ccc(Cl)cc32)c1`, for which the CC50 came out at 79.3 µM.

`Cc1cc(C)cc(S(=O)(=O)n2c(SCC(=O)Nc3ccccc3Cl)nc3ccccc32)c1`: the CC50 came to 107 µM.

In the case of `Cc1cc(C)cc(S(=O)(=O)n2c(SCC(=O)Nc3ccc(S(C)(=O)=O)cc3Cl)nc3ccccc32)c1`, the CC50 was above 222 µM.

For the molecule `Cc1cc(C)cc(Cn2c(SCC(=O)Nc3ccccc3Br)nc3ccccc32)c1`, the CC50 was at least 144 µM.

Take `Cc1cc(C)cc(S(=O)(=O)n2c(SCC(=O)Nc3ccccc3Cl)nc3ccc(Cl)cc32)c1`: the CC50 was found to be 99.3 µM.

The test system of another data set is Human immunodeficiency virus 1. Nature of the data set: Antiviral activity against HIV-1 3B infected in human MT4 cells assessed as inhibition of virus-induced cytopathic effect after 5 days. The following applies: Human immunodeficiency virus 1, 3B, MT4, 120 h. The format is functional, organism-based. The essentials: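 MT-4 cells infected with HIV-1 IIIB at ~100 times the CCID50 per ml, mixed 1:1 with serial compound dilutions, incubated at 37 °C for 5 days. Viable cell number then determined. EC50 = concentration reducing virus-induced cytopathicity by 50%.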
On the technique in general: Damage to the host cells serves as the signal in cytopathic effect assays.
As for `Cc1cc(C)cc(Cn2c(SCC(=O)Nc3ccc(C)cc3Cl)nc3ccc(Cl)cc32)c1`, the EC50 is above 79.3 µM.

For the molecule `Cc1cc(C)cc(S(=O)(=O)n2c(SCC(=O)Nc3ccccc3Cl)nc3ccccc32)c1`, the EC50 came to 0.088 µM.

As for `Cc1cc(C)cc(S(=O)(=O)n2c(SCC(=O)Nc3ccc(S(C)(=O)=O)cc3Cl)nc3ccccc32)c1`, the EC50 came out at 0.04 µM.

Consider `Cc1cc(C)cc(Cn2c(SCC(=O)Nc3ccccc3Br)nc3ccccc32)c1`, for which the EC50 came out at 1.12 µM.

In the case of `Cc1cc(C)cc(S(=O)(=O)n2c(SCC(=O)Nc3ccccc3Cl)nc3ccc(Cl)cc32)c1`, the EC50 worked out at 1.77 µM.

System in another data set: not listed separately
Kind of data set: Selectivity index, ratio of CC50 for human MT4 cells to EC50 for HIV-1 3B. The format is toxicity, cell-based. Conditions: read-out: Ratio CC50/EC50. The essentials:
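Calculated as CC50/EC50, both from MT-4 cells: CC50 from the parallel viability assay, EC50 from the 5-day HIV-1 IIIB cytopathicity assay.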
Turning to `Cc1cc(C)cc(Cn2c(SCC(=O)Nc3ccc(C)cc3Cl)nc3ccc(Cl)cc32)c1`, the selectivity ratio was below 1.

Take `Cc1cc(C)cc(S(=O)(=O)n2c(SCC(=O)Nc3ccccc3Cl)nc3ccccc32)c1`: the selectivity ratio turned out to be 1220.

As to `Cc1cc(C)cc(S(=O)(=O)n2c(SCC(=O)Nc3ccc(S(C)(=O)=O)cc3Cl)nc3ccccc32)c1`, the selectivity ratio is above 5540.

Take `Cc1cc(C)cc(Cn2c(SCC(=O)Nc3ccccc3Br)nc3ccccc32)c1`: the selectivity ratio was at least 128.

In the case of `Cc1cc(C)cc(S(=O)(=O)n2c(SCC(=O)Nc3ccccc3Cl)nc3ccc(Cl)cc32)c1`, the selectivity ratio came out at 56.

Another data set concerns Human immunodeficiency virus 2. Nature of the data set: Antiviral activity against HIV-2 ROD. The data set is classed as functional, organism-based. Conditions: ISOLATE ROD.
In the case of `Cc1cc(C)cc(Cn2c(SCC(=O)Nc3ccc(C)cc3Cl)nc3ccc(Cl)cc32)c1`, the outcome was inactive.

With `Cc1cc(C)cc(S(=O)(=O)n2c(SCC(=O)Nc3ccccc3Cl)nc3ccccc32)c1`, the outcome was inactive.

Take `Cc1cc(C)cc(S(=O)(=O)n2c(SCC(=O)Nc3ccc(S(C)(=O)=O)cc3Cl)nc3ccccc32)c1`: the result was inactive.

Regarding `Cc1cc(C)cc(Cn2c(SCC(=O)Nc3ccccc3Br)nc3ccccc32)c1`, the outcome was inactive.

`Cc1cc(C)cc(S(=O)(=O)n2c(SCC(=O)Nc3ccccc3Cl)nc3ccc(Cl)cc32)c1`: the outcome was inactive.
